Source: ChEMBL document CHEMBL1126952, “Synthesis and antitumor properties of an anthraquinone bisubstituted by the copper chelating peptide Gly-Gly-L-His” (J Med Chem, 1993)

Experiments:
[1] = Therapeutic effect against P388 leukemia in mice on days 1, 5 and 9 after administration of 1.6 mg/kg dose expressed as median survival time of treated and control mice (in vivo); format: organism-based; set-up: dose 1.6 mg/kg; conditions: mouse
In short: (§1)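 DBA2 mice implanted ip with 10^6 P388 cells on D0; drug given ip on D1, D5, D9. Groups of 7 treated mice, 10 untreated controls. Mice weighed daily; study ended D45. T/C (%) = median survival time of treated over control group.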

[2] = species: Homo sapiens; test: In vitro inhibitory activity against MCF-7 mammary cell line; format: functional; conditions: MCF7, read-out: ID50 (the source's name)
In short: (§2)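 Exponentially growing cells exposed 3 days to drug at final 10^-9 to 10^-4 M. L1210: RPMI 1640 + 10% FCS, seeded 1.5 × 10^5 cells/mL in flasks. MCF7: DMEM + 10% FCS, 10^5 cells/well in 6-well plates. Growth and viability by trypan blue counting; ID50 = concentration inhibiting growth by 50% of control.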

[3] = test system: Nucleic Acid; test: Thermal denaturation of calf-thymus DNA was evaluated; format: functional; conditions: Bos taurus
In short: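 Calf thymus DNA (% GC 42) at 2 × 10^-4 M in 0.1 SSC (0.15 M NaCl/0.015 M sodium citrate, pH 7.0). Six curves at P/DNA = 0, 0.2, 0.4, 0.6, 0.8 and 1. A260 followed from 20 to 95 °C at 1 °C/min in a 10-mm cell. Tm = midpoint of the hyperchromic transition.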

[4] = species: Mus musculus; test: In vitro cytotoxicity against L1210 leukemia cell line; format: functional; conditions: read-out: LD50 (the source's name)
In short: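 L1210 mouse lymphocytic leukemia cells in RPMI 1640 with 10% (v/v) foetal calf serum, in exponential growth, seeded at 1.5 × 10^5 cells/mL in flasks; drug added at final 10^-9 to 10^-4 M for 3 days. Growth and viability counted by trypan blue staining; ID50 is the concentration inhibiting cell growth by 50% of control.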

[5] = species: Mus musculus; test: In vitro inhibitory activity against L1210 leukemia cell line; format: functional; conditions: read-out: ID50 (the source's name); in short: as §2
[6] = Therapeutic effect against P388 leukemia in mice on days 1, 5 and 9 after administration of 10 mg/kg dose expressed as median survival time of treated and control mice (in vivo); format: organism-based; set-up: dose 10 mg/kg; conditions: mouse; in short: as §1
[7] = Therapeutic effect against P388 leukemia in mice on days 1, 5 and 9 after administration of 25 mg/kg dose expressed as median survival time of treated and control mice (in vivo); format: organism-based; set-up: dose 25 mg/kg; conditions: mouse; in short: as §1
[8] = Therapeutic effect against P388 leukemia in mice on days 1, 5 and 9 after administration of 5 mg/kg dose expressed as median survival time of treated and control mice (in vivo); format: organism-based; set-up: dose 5 mg/kg; conditions: mouse; in short: as §1

O=C1c2c(O)ccc(O)c2C(=O)c2c(NCCNCCO)ccc(NCCNCCO)c21 [MITOXANTRONE] gave a T/C [1] of 190, an IC50 [2] of 270 nM and a ΔTm [3] of 15.9 °C. For the same molecule, the CC50 [4] was 7 nM and the IC50 [5] was 7 nM.
With NCC(=O)NCC(=O)N[C@@H](Cc1c[nH]cn1)C(=O)NCCNc1ccc(NCCNC(=O)[C@H](Cc2c[nH]cn2)NC(=O)CNC(=O)CN)c2c1C(=O)c1c(O)ccc(O)c1C2=O [listing 1 of 2 here] the IC50 [2] was 800 nM, the CC50 [4] was 70 nM and the IC50 [5] was 50 nM.
For NCC(=O)NCC(=O)N[C@@H](Cc1c[nH]cn1)C(=O)NCCNc1ccc(NCCNC(=O)[C@@H](Cc2c[nH]cn2)NC(=O)CNC(=O)CN)c2c1C(=O)c1c(O)ccc(O)c1C2=O, the ΔTm [3] was 17.1 °C.
In the case of NCCCC(NC(=O)[C@@H](Cc1c[nH]cn1)NC(=O)CNc1ccc(O)c2c1C(=O)c1c(O)ccc(O)c1C2=O)C(=O)O (stereo partly drawn), the ΔTm [3] is reported as 11.3 °C.
For NCC(=O)NCC(=O)N[C@@H](Cc1c[nH]cn1)C(=O)NCCNc1ccc(NCCNC(=O)[C@H](Cc2c[nH]cn2)NC(=O)CNC(=O)CN)c2c1C(=O)c1c(O)ccc(O)c1C2=O [listing 2 of 2 here], the T/C [6] was 150, the T/C [7] was 230 and the T/C [8] was 140.
